Laboratory results published in ChEMBL document CHEMBL3525900, “Pharmacokinetics, distribution, and metabolism of [14C]sunitinib in rats, monkeys, and humans” (Drug Metab Dispos, 2012).

What was measured:
[1] = Terminal half life in human plasma at 50 mg, po administered as single dose by LC/MS/MS analysis; type: ADME, organism-based; set-up: dosed compound name [14C]Sunitinib; settings: read-out: beta t1/2 (converted)
[2] = Apparent terminal half life in female Sprague-Dawley rat plasma at 5 mg/kg, iv administered as single dose by LC/MS/MS analysis; type: ADME, organism-based; set-up: dose 5 mg/kg, dosed compound name [14C]Sunitinib, route intravenous; settings: read-out: t1/2 lambda z (converted)
Method in brief: (§1)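 Single dose of [14C]sunitinib L-malate as free base, 50 µCi/kg. IV dose was 5 mg/kg by tail vein in 5 females. Oral dose was 15 mg/kg by gavage in 3 females and 3 males. Total radioactivity was by scintillation counting. […] Cmax was read from raw data, t½ by log-linear regression, AUC by linear trapezoidal rule.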

[3] = Tmax in male cynomolgus monkey plasma at 6 mg/kg, po administered as single dose by LC/MS/MS analysis; type: ADME, organism-based, Macaca fascicularis; set-up: dose 6 mg/kg, dosed compound name [14C]Sunitinib, route oral
[4] = Drug excretion in urine of male Sprague-Dawley rat at 15 mg/kg, po administered as single dose by liquid scintillation counting; type: ADME, organism-based; set-up: dose 15 mg/kg, dosed compound name [14C]Sunitinib, route oral; settings: in vivo
[5] = Apparent terminal half life in female Sprague-Dawley rat plasma at 15 mg/kg, po administered as single dose by LC/MS/MS analysis; type: ADME, organism-based; set-up: dose 15 mg/kg, dosed compound name [14C]Sunitinib, route oral; settings: read-out: t1/2 lambda z (converted); method in brief: as §1
[6] = Drug excretion in feces of female Sprague-Dawley rat at 15 mg/kg, po administered as single dose by liquid scintillation counting; type: ADME, organism-based; set-up: dose 15 mg/kg, dosed compound name [14C]Sunitinib, route oral; settings: in vivo
[7] = Cmax in male cynomolgus monkey plasma at 6 mg/kg, po administered as single dose by LC/MS/MS analysis; type: ADME, organism-based, Macaca fascicularis; set-up: dose 6 mg/kg, dosed compound name [14C]Sunitinib, route oral
Method in brief: (§2)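 Cynomolgus monkeys were given a single oral gavage of [14C]sunitinib L-malate at 6 mg/kg (37 µCi/kg). Heparinized femoral-vein blood was taken at pre-dose and 0.5–336 h. […] Cmax was read directly from the raw concentration data.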

[8] = AUC (0 to infinity) in male cynomolgus monkey plasma at 6 mg/kg, po administered as single dose by LC/MS/MS analysis; type: ADME, organism-based, Macaca fascicularis; set-up: time infinity, dose 6 mg/kg, dosed compound name [14C]Sunitinib, route oral
Method in brief: (§3)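 Cynomolgus monkeys of both sexes received one oral gavage of [14C]sunitinib L-malate at 6 mg/kg (37 µCi/kg). Femoral-vein blood was taken into heparin from 0.5 to 336 h. Plasma was kept cold and protected from light, then stored at -80 °C. Total radioactivity was by scintillation counting and sunitinib by methanol-extraction LC-MS-MS. Cmax was from raw data, t½ from the log-linear terminal slope, AUC(0-∞) by linear trapezoidal rule.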

[9] = AUC (0 to infinity) in female Sprague-Dawley rat plasma at 15 mg/kg, po administered as single dose by LC/MS/MS analysis; type: ADME, organism-based; set-up: time infinity, dose 15 mg/kg, dosed compound name [14C]Sunitinib, route oral; method in brief: as §1
[10] = Retention time of compound by LC/MS/MS analysis; type: physicochemical; set-up: dosed compound name [14C]Sunitinib
[11] = Drug excretion in feces of female cynomolgus monkey at 6 mg/kg, po administered as single dose by liquid scintillation counting; type: ADME, organism-based, Macaca fascicularis; set-up: dose 6 mg/kg, dosed compound name [14C]Sunitinib, route oral; settings: in vivo
[12] = Drug excretion in feces of female Sprague-Dawley rat at 5 mg/kg, iv administered as single dose by liquid scintillation counting; type: ADME, organism-based; set-up: dose 5 mg/kg, dosed compound name [14C]Sunitinib, route intravenous; settings: in vivo
[13] = Terminal half life in male cynomolgus monkey plasma at 6 mg/kg, po administered as single dose by LC/MS/MS analysis; type: ADME, organism-based, Macaca fascicularis; set-up: dose 6 mg/kg, dosed compound name [14C]Sunitinib, route oral; settings: read-out: beta t1/2 (converted)
[14] = Tmax in female cynomolgus monkey plasma at 6 mg/kg, po administered as single dose by LC/MS/MS analysis; type: ADME, organism-based, Macaca fascicularis; set-up: dose 6 mg/kg, dosed compound name [14C]Sunitinib, route oral
[15] = Cmax in female Sprague-Dawley rat plasma at 15 mg/kg, po administered as single dose by LC/MS/MS analysis; type: ADME, organism-based; set-up: dose 15 mg/kg, dosed compound name [14C]Sunitinib, route oral; method in brief: as §1
[16] = AUC (0 to infinity) in female Sprague-Dawley rat plasma at 5 mg/kg, iv administered as single dose by LC/MS/MS analysis; type: ADME, organism-based; set-up: time infinity, dose 5 mg/kg, dosed compound name [14C]Sunitinib, route intravenous; method in brief: as §1
[17] = Drug excretion in urine of female Sprague-Dawley rat at 15 mg/kg, po administered as single dose by liquid scintillation counting; type: ADME, organism-based; set-up: dose 15 mg/kg, dosed compound name [14C]Sunitinib, route oral; settings: in vivo
[18] = Drug excretion in feces of male Sprague-Dawley rat at 15 mg/kg, po administered as single dose by liquid scintillation counting; type: ADME, organism-based; set-up: dose 15 mg/kg, dosed compound name [14C]Sunitinib, route oral; settings: in vivo
[19] = Cmax in human plasma at 50 mg, po administered as single dose by LC/MS/MS analysis; type: ADME, organism-based; set-up: dose 50 mg, route oral, dosed compound name [14C]Sunitinib
Method in brief: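 This was an open-label, single-dose, single-centre phase I study in eight male subjects. Each received one oral 50 mg dose of [14C]sunitinib (100 µCi). Plasma sunitinib was measured by a validated LC-MS-MS method. Cmax was read directly from the raw concentration–time data.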

[20] = Clearance in female Sprague-Dawley rat plasma at 5 mg/kg, iv administered as single dose by LC/MS/MS analysis; type: ADME, organism-based; set-up: dose 5 mg/kg, dosed compound name [14C]Sunitinib, route intravenous
Method in brief: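 Female rats (5) were given a single tail-vein bolus of [14C]sunitinib L-malate at 5 mg/kg free base (50 µCi/kg). […] Parameters were noncompartmental, with AUC by the linear trapezoidal rule.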

[21] = Tmax in female Sprague-Dawley rat plasma at 15 mg/kg, po administered as single dose by LC/MS/MS analysis; type: ADME, organism-based; set-up: dose 15 mg/kg, dosed compound name [14C]Sunitinib, route oral
[22] = AUC (0 to infinity) in female cynomolgus monkey plasma at 6 mg/kg, po administered as single dose by LC/MS/MS analysis; type: ADME, organism-based, Macaca fascicularis; set-up: time infinity, dose 6 mg/kg, dosed compound name [14C]Sunitinib, route oral; method in brief: as §3
[23] = Volume of distribution at steady state in female Sprague-Dawley rat plasma at 5 mg/kg, iv administered as single dose by LC/MS/MS analysis; type: ADME, organism-based; set-up: dose 5 mg/kg, dosed compound name [14C]Sunitinib, route intravenous; settings: read-out: Vdss
[24] = Tmax in human plasma at 50 mg, po administered as single dose by LC/MS/MS analysis; type: ADME, organism-based; set-up: dosed compound name [14C]Sunitinib
[25] = Cmax in male Sprague-Dawley rat plasma at 15 mg/kg, po administered as single dose by LC/MS/MS analysis; type: ADME, organism-based; set-up: dose 15 mg/kg, dosed compound name [14C]Sunitinib, route oral; method in brief: as §1
[26] = Drug excretion in urine of female Sprague-Dawley rat at 5 mg/kg, iv administered as single dose by liquid scintillation counting; type: ADME, organism-based; set-up: dose 5 mg/kg, dosed compound name [14C]Sunitinib, route intravenous; settings: in vivo
[27] = Drug excretion in urine of human at 50 mg, po administered as single dose by liquid scintillation counting; settings: in vivo
[28] = Drug excretion in urine of female cynomolgus monkey at 6 mg/kg, po administered as single dose by liquid scintillation counting; type: ADME, organism-based, Macaca fascicularis; set-up: dose 6 mg/kg, dosed compound name [14C]Sunitinib, route oral; settings: in vivo
[29] = Cmax in female cynomolgus monkey plasma at 6 mg/kg, po administered as single dose by LC/MS/MS analysis; type: ADME, organism-based, Macaca fascicularis; set-up: dose 6 mg/kg, dosed compound name [14C]Sunitinib, route oral; method in brief: as §2
[30] = Drug excretion in feces of male cynomolgus monkey at 6 mg/kg, po administered as single dose by liquid scintillation counting; type: ADME, organism-based, Macaca fascicularis; set-up: dose 6 mg/kg, dosed compound name [14C]Sunitinib, route oral; settings: in vivo
[31] = AUC (0 to infinity) in male Sprague-Dawley rat plasma at 15 mg/kg, po administered as single dose by LC/MS/MS analysis; type: ADME, organism-based; set-up: time infinity, dose 15 mg/kg, dosed compound name [14C]Sunitinib, route oral; method in brief: as §1
[32] = Cmax in female Sprague-Dawley rat plasma at 5 mg/kg, iv administered as single dose by LC/MS/MS analysis; type: ADME, organism-based; set-up: dose 5 mg/kg, dosed compound name [14C]Sunitinib, route intravenous; method in brief: as §1
[33] = Terminal half life in female cynomolgus monkey plasma at 6 mg/kg, po administered as single dose by LC/MS/MS analysis; type: ADME, organism-based, Macaca fascicularis; set-up: dose 6 mg/kg, dosed compound name [14C]Sunitinib, route oral; settings: read-out: beta t1/2 (converted)
[34] = Apparent terminal half life in male Sprague-Dawley rat plasma at 15 mg/kg, po administered as single dose by LC/MS/MS analysis; type: ADME, organism-based; set-up: dose 15 mg/kg, dosed compound name [14C]Sunitinib, route oral; settings: read-out: t1/2 lambda z (converted); method in brief: as §1
[35] = Drug excretion in feces of human at 50 mg, po administered as single dose by liquid scintillation counting; settings: in vivo
[36] = Tmax in male Sprague-Dawley rat plasma at 15 mg/kg, po administered as single dose by LC/MS/MS analysis; type: ADME, organism-based; set-up: dose 15 mg/kg, dosed compound name [14C]Sunitinib, route oral
[37] = AUC (0 to infinity) in human plasma at 50 mg, po administered as single dose by LC/MS/MS analysis; type: ADME, organism-based; set-up: dose 50 mg, route oral, time infinity, dosed compound name [14C]Sunitinib
Method in brief: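 Open-label phase I study in 8 subjects given one 50 mg oral dose of [14C]sunitinib (100 µCi). Plasma total radioactivity was counted by scintillation on triplicate 0.25 mL aliquots. Sunitinib was quantified by LC-MS-MS. Noncompartmental analysis: Cmax read directly, terminal t½ = ln(2)/slope of the log-concentration regression, AUC by linear trapezoidal rule to the last detectable concentration.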

[38] = Apparent oral clearance in human plasma at 50 mg, po administered as single dose by LC/MS/MS analysis; type: ADME, organism-based; set-up: dosed compound name [14C]Sunitinib
[39] = Drug excretion in urine of male cynomolgus monkey at 6 mg/kg, po administered as single dose by liquid scintillation counting; type: ADME, organism-based, Macaca fascicularis; set-up: dose 6 mg/kg, dosed compound name [14C]Sunitinib, route oral; settings: in vivo

## CCN(CC)CCNC(=O)c1c(C)[nH]c(/C=C2\C(=O)Nc3ccc(F)cc32)c1C [SUNITINIB]
[1]
  half-life: 50.9 h
[2]
  half-life: 7.4 h
[3]
  Tmax: 5 h
[4]
  Compound recovery: 0.5%
[5]
  half-life: 7.2 h
[6]
  Compound recovery: 11.5%
[7]
  Cmax: 92 ng/mL
[8]
  AUC(0-inf): 1450 ng·h/mL
[9]
  AUC(0-inf): 24000 ng·h/mL
[10]
  Retention_time: 4 min
[11]
  Compound recovery: 9.2%
[12]
  Compound recovery: 22.6%
[13]
  half-life: 18 h
[14]
  Tmax: 4 h
[15]
  Cmax: 1250 ng/mL
[16]
  AUC(0-inf): 7200 ng·h/mL
[17]
  Compound recovery: 0.6%
[18]
  Compound recovery: 5.8%
[19]
  Cmax: 24.4 ng/mL
[20]
  clearance: 13 mL/min/kg
[21]
  Tmax: 4 h
[22]
  AUC(0-inf): 1100 ng·h/mL
[23]
  Vd: 3.36 L/kg
[24]
  Tmax: 8 h
[25]
  Cmax: 963 ng/mL
[26]
  Compound recovery: 0.3%
[27]
  Compound recovery: 6.4%
[28]
  Compound recovery: 0.2%
[29]
  Cmax: 83 ng/mL
[30]
  Compound recovery: 8.8%
[31]
  AUC(0-inf): 11800 ng·h/mL
[32]
  Cmax: 1820 ng/mL
[33]
  half-life: 16 h
[34]
  half-life: 8 h
[35]
  Compound recovery: 13.6%
[36]
  Tmax: 3 h
[37]
  AUC(0-inf): 1060 ng·h/mL
[38]
  CL/F: 832 mL/min
[39]
  Compound recovery: 0.2%
